From ChEMBL document CHEMBL3862036, “Biphenyl Pyridazinone Derivatives as Inhaled PDE4 Inhibitors: Structural Biology and Structure-Activity Relationships” (J Med Chem, 2016)

What was measured:
[1] = Pro-inflammatory activity in Sprague-Dawley rat assessed as induction of neutrophilia at 1000 ug/kg, it administered as dry powder with lactose carrier through Penn-Century insufflator; conditions: in vivo, inhaled_or_intranasal, 1 mg/kg
[2] = Inhibition of PDE4 in PBMC (unknown origin) assessed as reduction in LPS-induced TNFalpha production incubated for 24 hrs by ELISA; conditions: Homo sapiens
[3] = system: Rattus norvegicus; experiment: Anti-inflammatory activity in Sprague-Dawley rat assessed as inhibition of LPS-induced neutrophilia at 100 ug/kg, it administered as suspension with Penn-Century micro-sprayer aerosolizer dosed 1 hrs before LPS challenge and measured 5 hrs post dose; type: functional; conditions: inhaled or nasal
Procedure, shortened: (§1)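 Suspensions in PBS/0.2% Tween 80 were homogenized, with lower doses made by 1:10 dilutions. 0.2 mL was given intratracheally by MicroSprayer to isoflurane-anesthetized fasted male Sprague-Dawley rats (230–280 g). At 1 or 18 h, rats received nebulized LPS (30 mL of a 1:100 PBS dilution of 100 mg/10 mL stock) over 40 min. Four hours later, BAL neutrophils were counted by flow cytometry.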

[4] = target: T1, Adenosine receptor A1 (Homo sapiens, UniProt P30542); experiment: Antagonist activity at adenosine A1 receptor (unknown origin)
T1 sequence (P30542 whole entry): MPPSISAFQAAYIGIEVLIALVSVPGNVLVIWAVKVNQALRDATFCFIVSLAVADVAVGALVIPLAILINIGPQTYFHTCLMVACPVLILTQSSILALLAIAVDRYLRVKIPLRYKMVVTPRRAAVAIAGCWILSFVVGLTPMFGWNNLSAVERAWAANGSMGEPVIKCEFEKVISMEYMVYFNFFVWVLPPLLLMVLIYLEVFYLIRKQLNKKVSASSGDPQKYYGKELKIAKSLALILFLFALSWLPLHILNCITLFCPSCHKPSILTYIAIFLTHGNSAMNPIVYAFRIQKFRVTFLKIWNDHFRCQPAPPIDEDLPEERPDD

[5] = system: Rattus norvegicus; experiment: Anti-inflammatory activity in Sprague-Dawley rat assessed as inhibition of LPS-induced neutrophilia at 1000 ug/kg, it administered as dry powder with lactose carrier through Penn-Century insufflator dosed 1 hrs before LPS challenge and measured 5 hrs post dose; type: functional
Procedure, shortened: (§2)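 Compounds were micronized, comixed with lactose, and 5 mg of the mixture was insufflated intratracheally into isoflurane-anesthetized fasted male Sprague-Dawley rats (230–280 g). LPS aerosol (30 mL of a 1:100 PBS dilution of 100 mg/10 mL stock) was nebulized for 40 min at 1 or 18 h post-dose. BAL was taken 4 h later and neutrophils counted by flow cytometry. Controls: lactose alone, lactose+LPS, fluticasone (10% in lactose).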

[6] = Inhibition of PDE4 in human whole blood assessed as reduction in LPS-induced TNFalpha production incubated for 24 hrs by ELISA; type: tissue-based
Procedure, shortened: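 Human whole blood was preincubated with LPS (final 1 μg/mL) for 10 min at 37 °C with rocking. 200 μL was added to wells holding increasing inhibitor concentrations in 100% DMSO. Plates were incubated 24 h at 37 °C under agitation, then placed on ice, diluted with PBS and centrifuged at 800g, 4 °C, for 15 min before TNF-α measurement.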

[7] = system: Rattus norvegicus; experiment: Toxicity in Sprague-Dawley rat model of LPS-induced neutrophilia assessed as induction of irritation in lungs at 1000 ug/kg, it administered as dry powder with lactose carrier through Penn-Century insufflator dosed 18 hrs before LPS challenge and measured 22 hrs post dose; type: organism-based; conditions: in vivo, inhaled_or_intranasal, 1 mg/kg
[8] = target: T2, Adenosine receptor A2b (Homo sapiens, UniProt P29275); experiment: Antagonist activity at adenosine A2b receptor (unknown origin)
T2 sequence (P29275 whole entry): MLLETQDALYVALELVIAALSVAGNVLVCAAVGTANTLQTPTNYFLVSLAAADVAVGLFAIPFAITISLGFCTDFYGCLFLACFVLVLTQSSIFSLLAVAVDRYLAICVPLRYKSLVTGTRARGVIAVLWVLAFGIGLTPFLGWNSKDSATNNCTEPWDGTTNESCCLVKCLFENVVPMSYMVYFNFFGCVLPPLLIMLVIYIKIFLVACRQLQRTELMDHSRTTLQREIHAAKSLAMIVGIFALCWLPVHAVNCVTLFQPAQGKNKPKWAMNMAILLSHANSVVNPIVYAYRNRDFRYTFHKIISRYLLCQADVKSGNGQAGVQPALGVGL

[9] = system: Rattus norvegicus; experiment: Anti-inflammatory activity in Sprague-Dawley rat assessed as inhibition of LPS-induced neutrophilia at 10 ug/kg, it administered as dry powder with lactose carrier through Penn-Century insufflator dosed 1 hrs before LPS challenge and measured 5 hrs post dose; type: functional; procedure, shortened: as §2
[10] = system: Rattus norvegicus; experiment: Anti-inflammatory activity in Sprague-Dawley rat assessed as inhibition of LPS-induced neutrophilia at 1000 ug/kg, it administered as suspension with Penn-Century micro-sprayer aerosolizer dosed 18 hrs before LPS challenge and measured 22 hrs post dose; type: functional; conditions: inhaled or nasal; procedure, shortened: as §1
[11] = target: Adenosine receptor A2a (Homo sapiens, UniProt P29274); experiment: Antagonist activity at adenosine A2a receptor (unknown origin)
Chain of Adenosine receptor A2a (P29274 whole entry): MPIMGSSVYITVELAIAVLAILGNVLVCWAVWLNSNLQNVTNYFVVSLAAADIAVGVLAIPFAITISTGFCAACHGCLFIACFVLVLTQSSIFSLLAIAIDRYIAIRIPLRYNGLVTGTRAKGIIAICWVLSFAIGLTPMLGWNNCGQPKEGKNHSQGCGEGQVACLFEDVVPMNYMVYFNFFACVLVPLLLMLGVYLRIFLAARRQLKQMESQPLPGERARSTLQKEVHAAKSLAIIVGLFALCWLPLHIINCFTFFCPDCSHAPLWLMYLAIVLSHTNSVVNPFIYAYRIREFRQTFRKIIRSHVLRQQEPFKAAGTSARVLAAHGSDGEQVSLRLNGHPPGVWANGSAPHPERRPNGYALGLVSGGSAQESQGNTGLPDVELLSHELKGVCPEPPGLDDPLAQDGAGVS

[12] = system: Rattus norvegicus; experiment: Anti-inflammatory activity in Sprague-Dawley rat assessed as inhibition of LPS-induced neutrophilia at 10 to 1000 ug/kg, it administered as suspension with Penn-Century micro-sprayer aerosolizer dosed 1 hrs before LPS challenge and measured 5 hrs post dose; type: functional; conditions: inhaled or nasal; procedure, shortened: as §1
[13] = system: Rattus norvegicus; experiment: Anti-inflammatory activity in Sprague-Dawley rat assessed as inhibition of LPS-induced neutrophilia at 100 ug/kg, it administered as suspension with Penn-Century micro-sprayer aerosolizer dosed 18 hrs before LPS challenge and measured 22 hrs post dose; type: functional; conditions: inhaled or nasal; procedure, shortened: as §1
[14] = Selectivity index, ratio of IC50 for adenosine A1/A2a/A2b receptor (unknown origin) to IC50 for inhibition of PDE4 in PBMC (unknown origin) assessed as reduction in LPS-induced TNFalpha production; design: species or system Homo sapiens
[15] = target: 3',5'-cyclic-AMP phosphodiesterase 4B (Homo sapiens, UniProt Q07343); experiment: Inhibition of human recombinant PDE4B1 assessed as reduction in [3H]cAMP hydrolysis to [3H]AMP incubated for 60 mins by PDE-SPA assay
Chain of 3',5'-cyclic-AMP phosphodiesterase 4B (Q07343 whole entry): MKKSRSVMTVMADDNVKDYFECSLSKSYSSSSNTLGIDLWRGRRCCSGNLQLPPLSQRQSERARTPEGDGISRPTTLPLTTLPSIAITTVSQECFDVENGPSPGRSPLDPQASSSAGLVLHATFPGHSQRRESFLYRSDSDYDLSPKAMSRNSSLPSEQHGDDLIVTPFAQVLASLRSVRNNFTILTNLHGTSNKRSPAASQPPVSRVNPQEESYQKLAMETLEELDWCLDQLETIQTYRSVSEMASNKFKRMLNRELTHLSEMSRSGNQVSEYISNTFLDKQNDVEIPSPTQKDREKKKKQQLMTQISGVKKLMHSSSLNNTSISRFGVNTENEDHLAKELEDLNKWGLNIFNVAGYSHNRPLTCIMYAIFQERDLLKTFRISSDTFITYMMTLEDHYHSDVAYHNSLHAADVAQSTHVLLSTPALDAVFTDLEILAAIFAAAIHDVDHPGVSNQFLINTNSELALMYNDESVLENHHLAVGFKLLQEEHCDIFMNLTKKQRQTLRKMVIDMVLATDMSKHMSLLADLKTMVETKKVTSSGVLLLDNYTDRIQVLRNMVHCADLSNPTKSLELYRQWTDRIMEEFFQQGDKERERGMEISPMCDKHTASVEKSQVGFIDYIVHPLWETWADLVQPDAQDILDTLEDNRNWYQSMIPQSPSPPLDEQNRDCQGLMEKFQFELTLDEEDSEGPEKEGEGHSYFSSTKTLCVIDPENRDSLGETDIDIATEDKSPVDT

[16] = system: Rattus norvegicus; experiment: Anti-inflammatory activity in Sprague-Dawley rat assessed as inhibition of LPS-induced neutrophilia at 30 ug/kg, it administered as suspension with Penn-Century micro-sprayer aerosolizer dosed 18 hrs before LPS challenge and measured 22 hrs post dose; type: functional; conditions: inhaled or nasal; procedure, shortened: as §1
[17] = system: Rattus norvegicus; experiment: Anti-inflammatory activity in Sprague-Dawley rat assessed as inhibition of LPS-induced neutrophilia at 300 ug/kg, it administered as suspension with Penn-Century micro-sprayer aerosolizer dosed 18 hrs before LPS challenge and measured 22 hrs post dose; type: functional; conditions: inhaled or nasal; procedure, shortened: as §1

Row | Compound | fold change (FC) [1] | IC50 [2] [nM] | inhibition in vivo at 0.1 mg/kg [3] [%] | IC50 [4] [nM] | inhibition in vivo at 1 mg/kg [5] [%] | IC50 [6] [nM] | Activity [7] | IC50 [8] [nM] | inhibition in vivo at 0.01 mg/kg [9] [%] | inhibition in vivo at 1 mg/kg [10] [%] | IC50 [11] [nM] | ED50 [12] [mg/kg] | inhibition in vivo at 0.1 mg/kg [13] [%] | Ratio IC50 [14] | IC50 [15] [nM] | inhibition in vivo at 0.03 mg/kg [16] [%] | inhibition in vivo at 0.3 mg/kg [17] [%]
1 | CCn1nc(-c2cccc(-c3cccc(C(=O)NCCN(C)C)c3)c2)cc(NC(=O)Nc2c(Cl)cncc2Cl)c1=O | 3.2 | 0.3 | 70 | 2 | 8 | 425 | Toxic | 77 | 38 | 38 | 28 | 0.0035 | – | – | – | – | –
2 | CCn1nc(-c2cccc(-c3cc(C(=O)NC4CC4)cc(C(=O)NC4CCN(Cc5ccccc5)CC4)c3)c2)cc(NC(=O)Nc2c(Cl)cncc2Cl)c1=O | – | 0.29 | – | > 1000 | – | – | – | > 1000 | – | – | > 1000 | 0.029 | 45 | >1000 | 0.22 | 49 | 60
